Data: ChEMBL document CHEMBL1146104, “Synthesis and transdermal penetration-enhancing activity of carbonic and carbamic acid esters--comparison with transkarbam 12” (Bioorg Med Chem Lett, 2006)

Key:
Format in all cases: ADME, organism-based
Details in all cases: pig
[1] = species on record: Sus scrofa; test: Enhancement of theophylline transdermal penetration through porcine ear skin using Franz diffusion cell in water medium relative to control
Procedure, shortened: (§1)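 Theophylline permeation from donor samples with and without enhancer (control lacks enhancer); acceptor-phase theophylline quantified by HPLC. Cumulative amounts (μg/cm2) plotted against time to derive flux (μg/cm2/h). Value is the enhancement ratio: flux with enhancer divided by flux of control. Significance p < 0.05 versus control.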

[2] = species on record: Sus scrofa; test: Enhancement of theophylline transdermal penetration through porcine ear skin using Franz diffusion cell in propylene glycol/water medium relative to control; procedure, shortened: as §1
[3] = species on record: Sus scrofa; test: Enhancement of theophylline transdermal penetration through porcine ear skin using Franz diffusion cell in isopropylmyristate medium relative to control; procedure, shortened: as §1

Ratio [1]	Ratio [2]	Ratio [3]	SMILES
2.27	2.63	1.29	CCCCCCCCCCCCOC(=O)CCCCCNC(=O)OCCCCCC(=O)OCCCCCCCCCCCC
0.91	3.29	1.23	CCCCCCCCCCCCNC(=O)CCCCCOC(=O)OCCCCCC(=O)NCCCCCCCCCCCC
1.7	1.11	1.15	CCCCCCCCCCCCNC(=O)CCC(C)OC(=O)OCCCCCCCCCCCC (configuration not stated)
2.4	2.13	1.07	CCCCCCCCCCCCOC(=O)CCCCCOC(=O)OCC
1.13	2.66	1.48	CCCCCCCCCCCCOC(=O)OCCCCCC(=O)NCCCCCCCCCC
1.83	1.52	1.01	CCCCCCCCCCCCOC(=O)CCCCCNC(=O)OCC
1.9	22.8	6.56	CCCCCCCCCCCCOC(=O)CCCCCN.CCCCCCCCCCCCOC(=O)CCCCCNC(=O)O [TRANSKARBAM 12]

The remaining lines, values behind:

SMILES	Ratio [1]	Ratio [2]	Ratio [3]
CCCCCCCCCCNC(=O)CCCCCOC(=O)OCC	3.37	1.36	1.75
CCCCCCCCCCCCOC(=O)CCCCCOC(=O)OCCCCCC(=O)OCCCCCCCCCCCC	1.76	3.7	1.39
CCCCCCCCCCCCNC(=O)CCC(C)OC(=O)OCC (configuration not stated)	1.48	1.45	1.77
CCCCCCCCCCCCOC(=O)CCCCCOC(=O)OCCCCCCCCCCCC	2.49	1.13	1.29
CCCCCCCCCCCCOC(=O)CCCCCCOC(=O)NCCCCCC(=O)OCCCCCCCCCCCC	1.22	1.02	1.07
CCCCCCCCCCCCOC(=O)CCCCCNC(=O)OCCCCCCCCCCCC	0.77	0.47	0.57
CCCCCCCCCCCCOC(=O)CCCCCCOC(=O)OCCCCCC(=O)OCCCCCCCCCCCC	0.8	1.24	1.49
